The test system of series [1] is Mus musculus. The series can be described thus: Protective effect against adenine-induced chronic renal failure in Kunming mouse assessed as nephridial GSH levels at 100 mg/kg, ig qd administered for 4 successive weeks with haikunshenxi capsule by colorimetric method (reference value: 3.05 +/- 0.11 mg/g). In kind it is functional.
The subject of series [2] is Mus musculus. In words: Protective effect against adenine-induced chronic renal failure in Kunming mouse assessed as nephridial iNOS levels at 200 mg/kg, ig qd administered for 4 successive weeks (reference value: 1.98 +/- 0.12 U/mg). Type of series: functional.
The subject of series [3] is Mus musculus. The series can be described thus: Protective effect against adenine-induced chronic renal failure in ig dosed Kunming mouse assessed as increase in nephridial GSH-PX levels administered as qd for 4 successive weeks by colorimetric method. In kind it is functional, organism-based. In outline: (§1)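 Male Kunming mice (20 ± 5 g) given dietary adenine to induce CRF, then dosed orally at 100 or 200 mg kg–1, with or without Haikunshenxi capsule; n = 10 per group. Kidney homogenate assayed for SOD and CAT (U mg–1 protein), GSH-Px (U L–1), GSH (mg g–1 protein) and MDA (nmol mL–1).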

Series [4] deals with Mus musculus. In words: Protective effect against adenine-induced chronic renal failure in ig dosed Kunming mouse assessed as decrease in nephridial MDA levels administered as qd for 4 successive weeks by thiobarbituric acid method. In kind it is functional, organism-based. In a few lines: as §1
Series [5] concerns Mus musculus. The series can be described thus: Protective effect against adenine-induced chronic renal failure in Kunming mouse assessed as nephridial GSH levels at 200 mg/kg, ig qd administered for 4 successive weeks by colorimetric method (reference value: 3.05 +/- 0.11 mg/g). In kind it is functional.
Series [6] has as its system Mus musculus. In words: Protective effect against adenine-induced chronic renal failure in Kunming mouse assessed as nephridial SOD levels at 100 mg/kg, ig qd administered for 4 successive weeks with haikunshenxi capsule by hydroxylamine method (reference value: 30.45 +/- 1.12 U/mg). Type of series: functional.
In series [7] the test system is Mus musculus. The series can be described thus: Protective effect against adenine-induced chronic renal failure in Kunming mouse assessed as nephridial IL-1beta levels at 100 mg/kg, ig qd administered for 4 successive weeks (reference value: 18.34 +/- 0.25 pg/ml). Type of series: functional.
For series [8], the system named is Mus musculus. In words: Protective effect against adenine-induced chronic renal failure in Kunming mouse assessed as nephridial GSH-PX levels at 100 mg/kg, ig qd administered for 4 successive weeks with haikunshenxi capsule by colorimetric method (reference value: 688.45 +/- 12.67 U/L). In kind it is functional.
Series [9] has as its system Mus musculus. In words: Protective effect against adenine-induced chronic renal failure in Kunming mouse assessed as reduction in number of adenine crystals at 200 mg/kg, ig qd administered for 4 successive weeks with haikunshenxi capsule by haematoxylin and eosin dye-based optical microscopic method. Type of series: functional, organism-based. In a few lines:
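Kidneys were taken from male Kunming mice given an adenine diet plus oral melanin (100 or 200 mg kg–1), with or without Haikunshenxi capsule, ten per group. Histological sections were examined at 400× for glomeruli, tubules, adenine crystals, tubular atrophy and interstitial fibrosis.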

Series [10] deals with Mus musculus. In words: Protective effect against adenine-induced chronic renal failure in Kunming mouse assessed as nephridial iNOS levels at 100 mg/kg, ig qd administered for 4 successive weeks (reference value: 1.98 +/- 0.12 U/mg). Type of series: functional.
The test system of series [11] is Mus musculus. In words: Protective effect against adenine-induced chronic renal failure in Kunming mouse assessed as nephridial GSH-PX levels at 200 mg/kg, ig qd administered for 4 successive weeks by colorimetric method (reference value: 688.45 +/- 12.67 U/L). Type of series: functional.
In series [12] the test system is Mus musculus. The series can be described thus: Protective effect against adenine-induced chronic renal failure in Kunming mouse assessed as nephridial GSH-PX levels at 200 mg/kg, ig qd administered for 4 successive weeks with haikunshenxi capsule by colorimetric method (reference value: 688.45 +/- 12.67 U/L). Type of series: functional.
Series [13] has as its system Mus musculus. The series can be described thus: Protective effect against adenine-induced chronic renal failure in Kunming mouse assessed as nephridial CAT levels at 200 mg/kg, ig qd administered for 4 successive weeks by visible spectrometry method (reference value: 44.13 +/- 1.25 U/mg). In kind it is functional.
The test system of series [14] is Mus musculus. The series can be described thus: Protective effect against adenine-induced chronic renal failure in ig dosed Kunming mouse assessed as decrease in serum creatinine levels administered as qd for 4 successive weeks with haikunshenxi capsule by picric acid colorimetric method. In kind it is functional, organism-based. In a few lines: (§2)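 Adenine-fed CRF model in male Kunming mice (20 ± 5 g) housed at 18–20 °C on a 12 h light/dark cycle. Oral dosing at 100 or 200 mg kg–1, with or without Haikunshenxi capsule; ten mice per group. Serum creatinine, BUN, total protein and albumin measured, each group compared with the model group.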

Series [15] concerns Mus musculus. In words: Protective effect against adenine-induced chronic renal failure in ig dosed Kunming mouse assessed as decrease in serum creatinine levels administered as qd for 4 successive weeks by picric acid colorimetric method. Type of series: functional, organism-based. In a few lines: as §2
Series [16] concerns Mus musculus. In words: Protective effect against adenine-induced chronic renal failure in ig dosed Kunming mouse assessed as decrease in blood urea nitrogen levels in serum administered as qd for 4 successive weeks by diacetyl oxime method. Type of series: functional, organism-based. In outline: as §2
For series [17], the system named is Mus musculus. The series can be described thus: Protective effect against adenine-induced chronic renal failure in Kunming mouse assessed as nephridial iNOS levels at 200 mg/kg, ig qd administered for 4 successive weeks with haikunshenxi capsule (reference value: 1.98 +/- 0.12 U/mg). Type of series: functional.
Series [18] can be described thus: Cytotoxicity against human HepG2 cells assessed as cell viability at 1 to 300 ug/ml after 24 hrs by MTT assay relative to control. Conditions: read-out: Activity. In kind it is cell-based. In outline:
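HepG2 cells exposed to the melanin were read by MTT absorbance. Viability (% of control) is calculated as treated-well absorbance ×100 / control-well absorbance.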
A general note: Formazan colour is commonly taken as a measure of viable cells.

In series [19] the test system is Mus musculus. In words: Protective effect against adenine-induced chronic renal failure in Kunming mouse assessed as nephridial SOD levels at 200 mg/kg, ig qd administered for 4 successive weeks with haikunshenxi capsule by hydroxylamine method (reference value: 30.45 +/- 1.12 U/mg). Type of series: functional.
Series [20] relates to Mus musculus. The series can be described thus: Protective effect against adenine-induced chronic renal failure in Kunming mouse assessed as nephridial CAT levels at 100 mg/kg, ig qd administered for 4 successive weeks with haikunshenxi capsule by visible spectrometry method (reference value: 44.13 +/- 1.25 U/mg). Type of series: functional.
Series [21] has as its system Mus musculus. In words: Protective effect against adenine-induced chronic renal failure in ig dosed Kunming mouse assessed as increase in albumin levels in serum administered as qd for 4 successive weeks with haikunshenxi capsule by bromocresol green colorimetric method. Type of series: functional, organism-based. In outline:
as §2

In series [22] the test system is Mus musculus. The series can be described thus: Protective effect against adenine-induced chronic renal failure in Kunming mouse assessed as nephridial TNF-alpha levels at 100 mg/kg, ig qd administered for 4 successive weeks (reference value: 250.15 +/- 8.10 pg/ml). Type of series: functional.
Series [23] deals with Mus musculus. In words: Protective effect against adenine-induced chronic renal failure in Kunming mouse assessed as nephridial TNF-alpha levels at 200 mg/kg, ig qd administered for 4 successive weeks (reference value: 250.15 +/- 8.10 pg/ml). Type of series: functional.
Series [24] concerns Mus musculus. The series can be described thus: Protective effect against adenine-induced chronic renal failure in ig dosed Kunming mouse assessed as decrease in blood urea nitrogen levels in serum administered as qd for 4 successive weeks with haikunshenxi capsule by diacetyl oxime method. In kind it is functional, organism-based. In outline:
as §2

Data on one molecule can be found in ChEMBL document CHEMBL4257441, “Protection effect of intracellular melanin from Lachnum YM156 and Haikunshenxi capsule combination on adenine-induced chronic renal failure in mice” (Medchemcomm, 2017).

Structures are written as SMILES. Active and inactive are the calls of the source. The rule behind the calls is not given here.

Take `Cc1c(=O)c(=O)c2c3c[nH]c4c(C)c(=O)c(=O)c(c5c[nH]c1c52)c43`: the Activity with Mus musculus [1] is 5.23 mg/g; in the series with Mus musculus [2] it was 1.64 U/mg; in the series with Mus musculus [3], “Dose-dependent effect”; in the series on Mus musculus [4], “Dose-dependent effect”; with Mus musculus [5] it was 4.84 mg/g; with Mus musculus [6] it was 46.52 U/mg. For the same molecule, the Activity in the series on Mus musculus [7] worked out at 17.66 pg/mL; in the series with Mus musculus [8], 850.44 U/L; in the series with Mus musculus [10] it was 1.79 U/mg; with Mus musculus [11], 790.43 U/L; in the series on Mus musculus [12] it was 878.91 U/L; with Mus musculus [13] it was 64.45 U/mg. Besides, the Activity result was “Dose-dependent effect” in the series with Mus musculus [14]; “Dose-dependent effect” in the series on Mus musculus [15]; “Dose-dependent effect” in the series on Mus musculus [16]; 0.68 U/mg with Mus musculus [17]; 48.58 U/mg in the series on Mus musculus [19]; 74.25 U/mg with Mus musculus [20]. In addition, the Activity result is “Dose-dependent effect” in the series with Mus musculus [21], 218.12 pg/mL in the series on Mus musculus [22], 168.32 pg/mL in the series with Mus musculus [23] and “Dose-dependent effect” in the series on Mus musculus [24]. In addition, the outcome in the series with Mus musculus [9] was Active. Also, the viability at 24 h in [18] amounted to 100%.
